Source: paper PMC10060059 (Thrombosis and Haemostasis, 2023)
Read-outs that look alike come from different tables or passages of the source. Marks after values point to notes of the source that are not given here.

Legend:
[1] = Rivaroxaban/apixaban plasma concentrations; assay type: in vivo, human; conditions: for Effect of creatinine clearance on Cmax, multivariate analysis / Effect of creatinine clearance on Cmax, univariate analysis / Effect of creatinine clearance on Cmin, multivariate analysis / Effect of creatinine clearance on Cmin, univariate analysis: per decrease of 10 mL/min
[2] = Six-month clinical follow-up; assay type: in vivo, human; conditions: 6-month follow-up
In short: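 Bleedings (site, severity), thromboembolic events (site) and deaths were recorded. Two geriatricians blinded to PK/PD data classed bleeds as major or nonmajor clinically relevant, and minor bleeds were not systematically recorded. Rates were given per DOAC group.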

thrombin generation = assay: Thrombin generation on ST-Genesia; assay type: biochemical, human
[3] = cited from earlier work
[4] = CYP3A4/5 modulator in addition to amiodarone
[5] = P-gp modulator in addition to amiodarone
[6] = full dose: rivaroxaban 20 mg o.d., apixaban 5.0 mg b.i.d.
[7] = reduced dose: rivaroxaban 15 mg o.d., apixaban 2.5 mg b.i.d.
[8] = rivaroxaban 15 mg o.d., apixaban 2.5 mg b.i.d.
[9] = STG-ThromboScreen without thrombomodulin
[10] = for halved concentrations, STG-ThromboScreen without thrombomodulin
[11] = per decrease of 10 mL/min, STG-ThromboScreen without thrombomodulin
[12] = 2.5 mg b.i.d. vs. 5 mg b.i.d., listed as apixaban

O=C(NC[C@H]1CN(c2ccc(N3CCOCC3=O)cc2)C(=O)O1)c1ccc(Cl)s1 [Rivaroxaban, rivaroxaban]
Effect of dose regimen on Cmax, multivariate analysis ([1]; 15 mg o.d. vs. 20 mg o.d.): 29.4% ^a [−14.2; 95.2]
Effect of dose regimen on Cmax, univariate analysis ([1]; 15 mg o.d. vs. 20 mg o.d.): +20.3% ^a [−16.7; +73.5]
Effect of dose regimen on Cmin, multivariate analysis ([1]; 15 mg o.d. vs. 20 mg o.d.): −3.2% ^a [−35.1; 44.6]
Effect of dose regimen on Cmin, univariate analysis ([1]; 15 mg o.d. vs. 20 mg o.d.): −3.8% ^a [−35.1; +42.6]
Effect of dose regimen on Cmax, univariate analysis ([1]; 15 mg o.d. vs. 20 mg o.d., listed as rivaroxaban): +20.3%
Effect of CYP3A4/5 modulator on Cmax, multivariate analysis [1, 4]: +10.6% [−23.1; 58.9]
Effect of CYP3A4/5 modulator on Cmax, univariate analysis [1, 4]: +9.5% [−21.0; 51.6]
Effect of CYP3A4/5 modulator on Cmin, multivariate analysis [1, 4]: +43.1% [5.3; 94.3]
Effect of CYP3A4/5 modulator on Cmin, univariate analysis [1, 4]: +31.1% [−24.7; 72.2]
Effect of P-gp inhibitor on Cmax, multivariate analysis [1, 5]: −6.31% [−35.8; 36.6]
Effect of P-gp inhibitor on Cmax, univariate analysis [1, 5]: −9.95% [−35.3; 25.4]
Effect of P-gp inhibitor on Cmin, multivariate analysis [1, 5]: −8.7% [−34.2; 26.8]
Effect of P-gp inhibitor on Cmin, univariate analysis [1, 5]: −15.9% [−37.6; 13.5]
Effect of amiodarone on Cmax, multivariate analysis ([1]; amiodarone intake): −26.1% ^b [−75.8; 125.5]
Effect of amiodarone on Cmax, univariate analysis ([1]; amiodarone intake): +4.73% [−31.5; 60.2]
Effect of amiodarone on Cmin, multivariate analysis ([1]; amiodarone intake): 99.8% ^c [10.3; 262.0]
Effect of amiodarone on Cmin, univariate analysis ([1]; amiodarone intake): +47.8% [−2.8; 109.4]
Effect of amiodarone on Cmin, univariate analysis ([1]; amiodarone intake, listed as rivaroxaban): +47.8%
Effect of female gender on Cmax, multivariate analysis ([1]; female gender): +11.8% [−20.8; 57.9]
Effect of female gender on Cmax, univariate analysis ([1]; female gender): +12.2% [−17.7; 53.0]
Effect of female gender on Cmin, multivariate analysis ([1]; female gender): −10.1% [−35.2; 22.3]
Effect of female gender on Cmin, univariate analysis ([1]; female gender): −14.2% [−36.0; 15.1]
inter-individual variability of Cmax (coefficient of variation) [1, 6]: 47%
inter-individual variability of Cmin (coefficient of variation) [1, 6]: 37%
Effect of creatinine clearance on Cmax, multivariate analysis [1]: +3.4% ^b [−7.6; 15.6]
Effect of creatinine clearance on Cmax, univariate analysis [1]: +1.89% ^b [−8.2; 13.1]
Effect of creatinine clearance on Cmin, multivariate analysis [1]: +5.0% ^b [−4.9; 16.0]
Effect of creatinine clearance on Cmin, univariate analysis [1]: +8.1% ^b [−3.9; 15.8]
Effect of creatinine clearance on Cmin, univariate analysis ([1]; listed as rivaroxaban): +8.1%
Effect of ABCB1 3435C > T on Cmax, multivariate analysis ([1]; per mutated allele): +18.3% ^d [−10.9; 39.8]
Effect of ABCB1 3435C > T on Cmax, univariate analysis ([1]; per mutated allele): +18.3% ^d [−5.3; 36.6]
Effect of ABCB1 3435C > T on Cmin, multivariate analysis ([1]; per mutated allele): +10.4% ^d [−14.9; 30.1]
Effect of ABCB1 3435C > T on Cmin, univariate analysis ([1]; per mutated allele): +16.9% ^d [−6.6; 31.0]
Effect of ABCB1 3435C > T on Cmin, univariate analysis ([1]; per mutated allele, listed as rivaroxaban): +16.9%
inter-individual variability of Cmax (coefficient of variation) [1, 7]: 49%
inter-individual variability of Cmin (coefficient of variation) [1, 7]: 75%
median Cmax ([1]; rivaroxaban 15 mg o.d., T1-T4, NVAF in-patients ≥80 years): 251 ng/mL
patients above the 95th percentile of SmPC values at Tmin [1, 8]: 3.1%
patients below the 5th percentile of SmPC values at Tmin [1, 8]: 21.5%
death rate [2]: 17.3%
thromboembolic event rate [2]: 1.0%
Effect of amiodarone on peak height at Tmin, multivariate (thrombin generation; [9]): −44.6%** [−75.1; 23.2]
Effect of amiodarone on peak height at Tmin, univariate (thrombin generation; [9]): −52.2%
Effect of heart failure on peak height at Tmax, multivariate (thrombin generation; [9]): −22.3% [−45.0; 9.8]
Effect of heart failure on peak height at Tmax, univariate (thrombin generation; [9]): −36.6%
Effect of heart failure on peak height at Tmin, multivariate (thrombin generation; [9]): −12.7% [−37.7; 22.4]
Effect of heart failure on peak height at Tmin, univariate (thrombin generation; [9]): −31.4% [−52.2; −1.7]
Effect of plasma concentrations on peak height at Tmax, multivariate (thrombin generation; [10]): –5.0% ^a [−27.9; 25.2]
Effect of plasma concentrations on peak height at Tmax, univariate (thrombin generation; [10]): +23.9% ^a [−11.4; 73.2]
Effect of plasma concentrations on peak height at Tmin, multivariate (thrombin generation; [10]): +21.0% ^a [−4.0; 52.4]
Effect of plasma concentrations on peak height at Tmin, univariate (thrombin generation; [10]): +38.7% ^a [12.4;71.1]
Effect of creatinine clearance on peak height at Tmax, multivariate (thrombin generation; [11]): −16.4% ^b [−26.3; −5.0]
Effect of creatinine clearance on peak height at Tmin, multivariate (thrombin generation; [11]): −6.76% ^b [−15.5; 2.8]
Effect of creatinine clearance on peak height at Tmin, univariate (thrombin generation; [11]): −6.1% ^b [−16.2; 5.2 ]
inter-individual variability of Cmax and Cmin ([3]; Mueck et al's data): around 30%

COc1ccc(-n2nc(C(N)=O)c3c2C(=O)N(c2ccc(N4CCCCC4=O)cc2)CC3)cc1 [Apixaban, apixaban]
Effect of dose regimen on Cmax, multivariate analysis ([1]; 2.5 mg b.i.d. vs. 5 mg b.i.d.): +64.8% ^e [16.6; 132.9]
Effect of dose regimen on Cmax, univariate analysis ([1]; 2.5 mg b.i.d. vs. 5 mg b.i.d.): +44.9% ^e [7.14; 96.1]
Effect of dose regimen on Cmin, multivariate analysis ([1]; 2.5 mg b.i.d. vs. 5 mg b.i.d.): +54.8% ^e [6.65; 124.6]
Effect of dose regimen on Cmin, univariate analysis ([1]; 2.5 mg b.i.d. vs. 5 mg b.i.d.): +45.6% ^e [4.7; 102.6]
Effect of dose regimen on Cmax, multivariate analysis [1, 12]: +64.8%
Effect of dose regimen on Cmax, univariate analysis [1, 12]: 44.9%
Effect of dose regimen on Cmin, multivariate analysis [1, 12]: +54.8%
Effect of dose regimen on Cmin, univariate analysis [1, 12]: 45.6%
Effect of CYP3A4/5 modulator on Cmin, univariate analysis [1, 4]: +20.8% [−9.8; 61.7]
Effect of amiodarone on Cmax, multivariate analysis ([1]; amiodarone intake): +79.3% [5.5; 204.7]
Effect of amiodarone on Cmax, univariate analysis ([1]; amiodarone intake): +43.5% [7.9; 90.9]
Effect of amiodarone on Cmin, univariate analysis ([1]; amiodarone intake): +14.4% [−18.5; 60.5]
Effect of amiodarone on Cmax, univariate analysis ([1]; amiodarone intake, listed as apixaban): +43.5%
Effect of female gender on Cmax, multivariate analysis ([1]; female gender): +28.7% [−4.5; 73.4]
Effect of female gender on Cmax, univariate analysis ([1]; female gender): +44.0% [7.4; 93.1]
Effect of female gender on Cmin, univariate analysis ([1]; female gender): +15.7% [−14.9; 57.1]
Effect of female gender on Cmax, univariate analysis ([1]; female gender, listed as apixaban): +44.0%
inter-individual variability of Cmax (coefficient of variation) [1, 6]: 47%
inter-individual variability of Cmin (coefficient of variation) [1, 6]: 68%
Effect of creatinine clearance on Cmax, multivariate analysis [1]: +4.5% ^b [−3.0; 11.4]
Effect of creatinine clearance on Cmax, univariate analysis [1]: +3.3% ^b [−4.28; 10.31]
Effect of creatinine clearance on Cmin, multivariate analysis [1]: +4.5% ^b [−4.9; 13.1]
Effect of creatinine clearance on Cmin, univariate analysis [1]: +4.6% ^b [−4.2; 12.7]
Effect of ABCB1 3435C > T on Cmax, multivariate analysis ([1]; per mutated allele): +10.1% ^d [−8.3; 25.3]
Effect of ABCB1 3435C > T on Cmax, univariate analysis ([1]; per mutated allele): +2.1% ^d [−18.7; 19.3]
Effect of ABCB1 3435C > T on Cmin, univariate analysis ([1]; per mutated allele): +14.8% ^d [−4.1; 30.3]
Effect of ABCB1 3435C > T on Cmin, univariate analysis ([1]; per mutated allele, listed as apixaban): +14.8%
inter-individual variability of Cmax (coefficient of variation) [1, 7]: 46%
inter-individual variability of Cmin (coefficient of variation) [1, 7]: 61%
patients above the 95th percentile of SmPC values at Tmin [1, 8]: 9.7%
patients below the 5th percentile of SmPC values at Tmin [1, 8]: 9.7%
death rate [2]: 18.9%
thromboembolic event rate [2]: 3.6%
association of ETP with DOAC concentrations (thrombin generation; STG-DrugScreen and STG-ThromboScreen without TM): ETP was associated with apixaban concentrations
Effect of amiodarone on peak height at Tmax, multivariate (thrombin generation; [9]): −26.0% [−91.8; 564.1]
Effect of amiodarone on peak height at Tmax, univariate (thrombin generation; [9]): +3.7% [−58.7; 160.1]
Effect of amiodarone on peak height at Tmin, multivariate (thrombin generation; [9]): −57.47% [−83.2; 7.9]
Effect of amiodarone on peak height at Tmin, univariate (thrombin generation; [9]): −37.2% [−60.0; −1.5]
Effect of heart failure on peak height at Tmax, multivariate (thrombin generation; [9]): −9.2% [−62.9; 122.6]
Effect of heart failure on peak height at Tmax, univariate (thrombin generation; [9]): −26.7% [−66.7; 61.4]
Effect of heart failure on peak height at Tmin, multivariate (thrombin generation; [9]): +0.84% [−30.8; 46.9]
Effect of amiodarone on peak height at Tmin, univariate (thrombin generation; STG-ThromboScreen without thrombomodulin, listed as apixaban): −37.2%
Effect of plasma concentrations on peak height at Tmax, multivariate (thrombin generation; [10]): +86.8% ^a [−0.48; 250.5]
Effect of plasma concentrations on peak height at Tmin, multivariate (thrombin generation; [10]): +32.7% ^a [8.28; 62.59]
Effect of plasma concentrations on peak height at Tmin, univariate (thrombin generation; [10]): 37.1% ^a 13.1; 66.2]
Effect of creatinine clearance on peak height at Tmax, multivariate (thrombin generation; [11]): +2.4% ^b [−17.9; 27.8]
Effect of creatinine clearance on peak height at Tmax, univariate (thrombin generation; [11]): +0.42% ^b [4.70; 36.9]
Effect of creatinine clearance on peak height at Tmin, univariate (thrombin generation; [11]): 1.7% ^b [−10.7; 15.8]
median Cmax ([3]; ARISTOTLE patients (median age 70 years) receiving 2.5 mg b.i.d.): 123 ng/mL
inter-individual variability of concentrations ([3]; SmPC, ARISTOTLE data set, mean age 70 years): around 30%
